Compound activity as filed in PubChem.
Most compounds without a hit are left out; they make up all but 2.5% or so of the library.
SIAE inh – inhibitors of human sialic acid acetylesterase SIAE; 370,000 tested, 0.69% active; SIAE FP-Rh probe binding, fluorescence polarization; Q9HAT2; inhibition, % at 9.66 µM;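 active = inhibition above a cutoff: mean of compounds within the control limits plus 3 SD of those, cut at about 17% in these data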;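 also: 0% = plate median of compound wells and 100% = probe without SIAE protein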
TCR CD3 inh – inhibitors of human TCR-CD3 interaction | TAMRA-labeled TCR probe fluorescence, biochemical | 360,000 tested, 0.37% active | inhibition, % at 9.4 µM; in the data active = inhibition above about 19%;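 also: recombinant mutant TCR 2C K166C tagged with TAMRA read by polarization; 0% = receptor in buffer alone and 100% = receptor with positive control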
rCAG RNA binder – molecules binding r(CAG) RNA repeats; inhibition, % at 3 µM; AID 651821; 370,000 tested, 1.3% active; r(CAG) RNA repeat, TO-PRO-1 dye displacement fluorescence;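 active = inhibition above the plate cutoff, the mean of all test compounds on that plate plus 3 SD, cut at about 35% in these data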;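 also: 0% = DMSO alone and 100% = 100 µM mitoxantrone as full dye displacement; higher means more dye released from RNA so lower well fluorescence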
mABHD4 FP – inhibitors of mouse ABHD4; AID 720543; 370,000 tested, 0.54% active; inhibition, % at 8.92 µM; Q8VD66; purified mABHD4, FP-Rh probe fluorescence polarization;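 active = inhibition exceeding the mean over every tested compound plus 3 SD, cut at about 30% in these data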;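 also: 0% = plate median of compound wells and 100% = S159A mutant with DMSO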
Target sequence (Q8VD66 whole entry, looked up): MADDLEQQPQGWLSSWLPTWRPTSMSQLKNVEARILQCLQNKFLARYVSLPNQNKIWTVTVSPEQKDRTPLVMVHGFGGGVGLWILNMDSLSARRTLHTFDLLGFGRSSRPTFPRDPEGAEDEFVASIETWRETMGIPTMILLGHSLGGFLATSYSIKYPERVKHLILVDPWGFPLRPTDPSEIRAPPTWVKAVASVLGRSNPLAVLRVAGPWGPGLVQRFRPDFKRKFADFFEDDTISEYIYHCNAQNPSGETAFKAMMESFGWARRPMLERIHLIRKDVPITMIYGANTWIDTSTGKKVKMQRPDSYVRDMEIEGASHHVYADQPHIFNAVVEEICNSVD
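System: mouse ABHD4 enzyme, wild type / Medium: HEPES pH 7.0, NaCl, Pluronic buffer / Reagent: FP-Rh activity-based fluorescent probe / Control set: S159A mutant high control, sample median low control / Detection: fluorescence polarization with parallel and perpendicular emission, 525/598 nm / Schedule: 45 min + 60 min at 25 °C / Compound dosing: 8.92 µM, single dose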
HTRA1 inh – blocks human HTRA1 serine peptidase | Q92743 | AID 504803 | recombinant HTRA1, FP-rhodamine activity-based probe, fluorescence polarization | 340,000 tested, 0.5% active | inhibition, % at 5.96 µM; in the data active = inhibition above about 36%;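 also: 0% = enzyme with DMSO and 100% = wells lacking enzyme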
rCAG bind conf – r(CAG) RNA repeat binding, confirmation. 4,300 tested, 70% active. TO-PRO-1 dye displacement fluorescence. shares compounds with rCAG RNA binder. inhibition, % at 3 µM. AID 652065;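 active = inhibition above a per-plate cutoff, the mean inhibition of sample wells plus 3 SD, cut at about 35% in these data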;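 also: loss of TO-PRO-1 fluorescence as compound displaces dye from 1x1 AA loop RNA; 0% = DMSO only wells and 100% = 100 µM mitoxantrone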
DNA CAG counter – counter-screen for rCAG RNA binders: DNA CAG dye complex inhibitors; shares compounds with rCAG RNA binder; d(CAG) DNA oligo TO-PRO-1 dye displacement, fluorescence; inhibition, % at 3 µM; 4,300 tested, 94% active; AID 652068;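 active = inhibition above its plate's cutoff, the mean test-well inhibition plus 3 SD, cut at about 4.8% in these data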;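 also: 0% = DNA dye mix with DMSO and 100% = 100 µM mitoxantrone; hits displace the dye from DNA and so lower well fluorescence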
DNA CAG DR – counter-screen for rCAG binders: inhibitors of DNA CAG TO-PRO-1 complex; 250 tested, 20% active; DNA CAG/GTC duplex TO-PRO-1 dye displacement fluorescence; shares compounds with rCAG RNA binder; IC50, µM; in the data active = IC50 below about 10 µM
* hit, by the source's call; i = inactive; x = not tested or not shown.

SMILES	SIAE inh	TCR CD3 inh	rCAG RNA binder	mABHD4 FP	HTRA1 inh	rCAG bind conf	DNA CAG counter	others
O=C(c1ccco1)N1N=C(c2cccs2)CC1c1cc([N+](=O)[O-])ccc1O (centres undefined)	-14.2	-5.3	53.8*	-12.1	-6.9	35.1*	13.0*
COc1ccc(C(=O)/C=C/c2ccc(OCc3ccccc3)cc2)cc1CSCC(=O)O	-18.9	-1.9	57.1*	-17.8	-52.8	77.7*	36.1*
CCOC(=O)C1Cn2c(nc3c(c2=O)C2(CCCC2)Cc2ccccc2-3)S1 (centres undefined)	-2.1	0.2	4.0	-4.2	-4.0	x	x
S=c1[nH]nc(COc2ccccc2)n1/N=C/c1cccc(Br)c1	2.5	0.8	42.4*	-15.6	-5.7	44.2*	14.1*
O=C(CCCSc1ccc(Cl)cc1)Nc1cc(S(=O)(=O)N2CCOCC2)ccc1O	-8.3	-3.4	40.3*	10.3	-5.5	48.6*	15.6*
Cc1cc(=O)oc2cc(OCC(=O)NCCCN3CCOCC3)c(Cl)cc12	-0.6	-8.7	-3.7	7.8	1.4	x	x
CCOC(=O)c1c(-c2ccc(-c3ccccc3)cc2)csc1NC(=O)C1C2CCC(O2)C1C(=O)O (centres undefined)	-6.2	1.9	50.9*	-1.5	-35.7	67.4*	26.5*
C=CCn1c(O)c(N=NC(=O)CNC(=O)Cc2ccccc2)c2ccccc21	-4.2	5.8	-0.5	-2.4	0.9	x	x
N#CC1(NC(=O)COC(=O)c2cc(=O)[nH]c3ccccc23)CCCCC1	2.5	0.9	4.2	-8.6	-7.4	x	x
CC1=CCC[C@@H]2[C@@](C)(CC/C(C)=C/C(=O)O)[C@H](C)CC[C@@]12C	8.1	1.1	44.7*	-17.5	-35.9	43.1*	8.6*
CCN(CC(=O)Nc1ccc(NC(C)=O)cc1)C(=O)COc1ccccc1-c1ccccc1	-9.2	-1.1	3.5	-8.8	2.7	x	x
O=C1/C(=C/c2cccs2)SC(=S)N1NS(=O)(=O)c1ccccc1	-8.0	-4.8	53.5*	-8.5	-14.4	29.9	6.8*
CCOc1ccc([C@@H]2CC=C(C(=O)O)[C@H](c3cccc(Cl)c3)N2S(=O)(=O)c2ccc(C)cc2)cc1	1.1	0.8	69.3*	11.1	-25.8	70.5*	33.2*	DNA CAG DR=i
Cc1onc(-c2ccccc2Cl)c1C(=O)Nc1nnc(-c2ccc(F)cc2)s1	-1.0	-1.3	13.8	-15.3	-15.2	x	x
Cc1ccccc1S(=O)(=O)N1[C@@H](c2ccc(F)cc2)C(C(=O)O)=CC[C@H]1c1ccc(Cl)cc1	10.1	-0.9	57.8*	8.2	-34.8	72.2*	32.8*	DNA CAG DR=i
COC(=O)c1ccc(-n2c(C)cc(/C=N/Nc3nc(C)cc(=O)[nH]3)c2C)cc1	0.9	-1.3	9.8	0.1	17.7	x	x
O=C(NCC(c1cccs1)N1CCOCC1)c1ccccc1NS(=O)(=O)c1cc([N+](=O)[O-])ccc1Cl (centres undefined)	2.7	-1.3	42.0*	2.0	2.2	40.2*	10.8*
CC1CCC2(CC1)NC(=O)N(CC(=O)Nc1ccc3c(c1)OCCCO3)C2=O (centres undefined)	-3.5	0.1	-0.9	-2.8	2.6	x	x
O=C(Cn1c(SCC(=O)N2CCCc3ccccc32)nc2ccccc21)N1CCCC1	x	x	x	x	-4.3	x	x
Cc1nc2c(C(=O)NCc3ccccc3Cl)c[nH]n2c(=O)c1Cl	2.7	-12.7	80.6*	-43.1	-26.2	58.0*	20.8*
COc1ccc(Cl)cc1NC(=S)NNC(=O)c1cccs1	0.5	-2.9	35.9*	14.1	-9.2	33.7	9.6*
Cc1ccc(OS(=O)(=O)c2ccccc2)c(/C=N/N=C2\NC(=O)C(C)S2)c1 (centres undefined)	3.0	6.0	36.3*	-1.2	-18.7	46.1*	12.8*
COC1=C(OC)C(=O)C(CCCCCCCCCCO)=C(C)C1=O	6.6	-1.7	-1.1	1.5	x	x	x
Cc1noc(C)c1COC(=O)COc1cccc2c1OC(C)(C)C2	5.2	-5.2	-6.2	-2.4	2.9	x	x
COc1ccc(OC)c(NC(=O)CSc2sc3c(O)cc(=O)[nH]c3c2C#N)c1	-8.3	6.2	47.9*	12.3	-11.2	21.8	10.1*
SMILES	SIAE inh	TCR CD3 inh	rCAG RNA binder	mABHD4 FP	HTRA1 inh	rCAG bind conf	DNA CAG counter	others
CC(/C=C1\SC(=S)N(CCCC(=O)Nc2ccc(C(=O)O)cc2)C1=O)=C\c1ccccc1	-70.6	10.1	73.8*	-115.2	-100.0	85.1*	53.4*
COc1ccc(NC2=Nc3cccc4cccc2c34)cc1OC	5.5	-9.1	-1.8	5.5	-6.7	x	x
O=[N+]([O-])c1ccc(C2Nc3cccc4cccc(c34)N2)cc1	7.2	-1.3	15.1	10.3	30.0	x	x
Cn1c(COc2ccccc2)nnc1SCC(=O)Nc1ccc(S(=O)(=O)Nc2nccs2)cc1	-2.8	x	48.9*	-2.5	x	46.6*	17.7*
c1cc(C2CCN(Cc3nc(-c4ccc5c(c4)OCO5)no3)CC2)ccn1	4.2	7.3	-3.2	4.2	2.7	x	x
Cc1ccc(C(=O)Nc2ccccc2C(=O)NC(Cc2ccccc2)C(=O)O)cc1 (centres undefined)	-5.8	4.3	42.8*	-23.0	-17.3	38.3*	8.7*
COc1ccc(-c2nn(-c3ccccc3)cc2/C=C/C(=O)O)cc1[N+](=O)[O-]	-21.5	-3.5	56.0*	-5.6	-14.0	48.2*	11.7*
O=C(COC(=O)CC(c1ccccc1)c1ccccc1)Nc1c(F)cccc1F	-6.5	3.0	-1.3	-3.0	x	x	x
O=C(CN1CCOCC1)OCCCC1CCCCC1	4.0	1.7	-0.1	-2.0	-0.7	x	x
O=C(NCCN1CCOCC1)C(=O)NCc1ccco1	5.1	-1.8	2.6	-0.1	2.2	x	x
O=C(CSc1nc2ccccc2[nH]1)N/N=C/c1ccco1	16.4	3.6	0.2	6.9	-3.0	x	x
CCCCC(=O)Nc1nc(C)c(-c2csc(Nc3cc(Cl)ccc3OC)n2)s1	5.9	-6.2	45.0*	-0.3	-11.2	22.9	13.1*
CC1(C(=O)NS(=O)(=O)c2ccc3c(c2)CCO3)CCN1C(=O)C1(c2ccc(Cl)cc2)CC1 (centres undefined)	2.2	2.2	22.7	3.7	x	x	x
Cc1ccc(Cc2c(-c3ccc(C)cc3)nc3c(C)cc(Br)cn23)cc1	-2.7	-4.2	41.4*	-22.4	x	8.8	6.3*
